Data reported in ChEMBL document CHEMBL1154752, “Discovery of a new and efficient small molecule for neuronal differentiation from mesenchymal stem cell” (J Med Chem, 2009).
Calls of active or inactive are those of the source. The rule behind the calls is not given here.

Columns and labels:
[1] = system: Mesenchymal stem cell; assay: Induction of neuronal differentiation in Fisher rat mesenchymal stem cells assessed as change in cell morphology at 20 uM after 2 days; assay type: functional, cell-based
Procedure, shortened: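 Bone marrow MSCs treated at 20 μM for 2 days. Morphology inspected by immunocytochemistry with anti-β-III tubulin and DAPI staining.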

[2] = system: Mesenchymal stem cell; assay: Induction of astroglial differentiation in Fisher rat mesenchymal stem cells assessed as GFAP level at 20 uM after 2 days by Western blot; assay type: functional, cell-based
Procedure, shortened: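 Rat bone marrow MSCs exposed to 20 μM for 48 h. GFAP, the astroglial marker, detected by Western blot.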

[3] = system: PC-12; assay: Induction of neuronal differentiation in rat PC12 cells assessed as increase in beta-3 tubulin expression after 48 hrs; assay type: functional, cell-based
[4] = Induction of neuronal differentiation in Fisher rat mesenchymal stem cells at 20 uM after 2 days by Nissl staining; assay type: functional, Mesenchymal stem cell
Procedure, shortened: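 Bone marrow MSCs held at 20 μM for 2 days, then Nissl stained. Differentiation estimated by counting cells. Each experiment repeated independently more than three times.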

[5] = system: PC-12; assay: Induction of neurite outgrowth in rat PC12 cells after 48 hrs; assay type: functional, cell-based
[6] = Toxicity in Fisher rat mesenchymal stem cells at 20 uM after 2 days; assay type: cell-based; conditions: mesenchymal stem cell, 48 h
[7] = system: Mesenchymal stem cell; assay: Induction of neuronal differentiation in Fisher rat mesenchymal stem cells assessed as induction of Chrna2 gene expression by DNA microarray; assay type: functional, cell-based
[8] = system: Mesenchymal stem cell; assay: Induction of neuronal differentiation in Fisher rat mesenchymal stem cells assessed as induction of cholinergic receptor gene expression after 2 days by quantitative PCR; assay type: functional, cell-based
Procedure, shortened: (§1)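 MSCs incubated at 10 and 20 μM for 2 days beside a DMSO control. mRNA levels measured by quantitative PCR, three independent runs.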

[9] = system: Mesenchymal stem cell; assay: Induction of neuronal differentiation in Fisher rat mesenchymal stem cells assessed as induction of Chrnb2 gene expression by DNA microarray; assay type: functional, cell-based
[10] = system: Mesenchymal stem cell; assay: Induction of neuronal differentiation in Fisher rat mesenchymal stem cells assessed as increase in neuron specific enolase expression after 2 days; assay type: functional, cell-based
Procedure, shortened: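 Rat bone marrow MSCs treated over a time course. Neuron-specific enolase protein followed alongside β-III tubulin. More than three independent experiments.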

[11] = system: PC-12; assay: Induction of neuronal differentiation in rat PC12 cells assessed as increase in neuron specific enolase expression after 48 hrs; assay type: functional, cell-based
[12] = system: Mesenchymal stem cell; assay: Induction of neuronal differentiation in Fisher rat mesenchymal stem cells assessed as induction of Chrm4 gene expression by DNA microarray; assay type: functional, cell-based
[13] = system: Mesenchymal stem cell; assay: Induction of neuronal differentiation in Fisher rat mesenchymal stem cells assessed as induction of Sizn1 gene expression after 2 days by quantitative PCR; assay type: functional, cell-based; procedure, shortened: as §1
[14] = system: Mesenchymal stem cell; assay: Induction of neuronal differentiation in Fisher rat mesenchymal stem cells assessed as induction of Fbxo2 gene expression after 2 days by quantitative PCR; assay type: functional, cell-based; procedure, shortened: as §1
[15] = system: Mesenchymal stem cell; assay: Induction of neuronal differentiation in Fisher rat mesenchymal stem cells assessed as induction of potassium current at 20 uM after 2 days by patch clamp method; assay type: functional, cell-based
Procedure, shortened: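 Rat MSCs treated at 20 μM for 2 days. Whole-cell patch clamp records membrane K+ current under voltage pulses from -30 to 90 mV.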

[16] = system: Mesenchymal stem cell; assay: Induction of neuronal differentiation in Fisher rat mesenchymal stem cells assessed as change in acetylcholine-induced membrane potential at 20 uM after 2 days by FLIPR; assay type: functional, cell-based
Procedure, shortened: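 Rat MSCs preincubated with 20 μM for 48 h. Membrane potential read with a FLIPR membrane potential dye kit after addition of 10 μM acetylcholine, with untreated cells as reference.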

[17] = system: Mesenchymal stem cell; assay: Induction of neuronal differentiation in Fisher rat mesenchymal stem cells assessed as increase in beta-3 tubulin expression after 2 days; assay type: functional, cell-based
Procedure, shortened: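 Rat bone marrow MSCs given 20 μM for 2 days, with 50 ng/mL NGF as comparator. β-III tubulin detected by Western blot and by immunocytochemistry with anti-β-III tubulin plus DAPI counterstain. More than three independent repeats.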

Question: Which Activity [1] does the source give for O=C(NOC1CCCCO1)c1ccc2[nH]c(=O)c(CCCc3ccccc3)nc2c1 (configuration not stated) here?
Answer: inactive

Question: For COC(=O)c1ccc2nc(CCCc3ccccc3)c(=O)[nH]c2c1, which Activity [1] is on record?
Answer: inactive

Question: With O=C(NOC1CCCCO1)c1ccc2nc(CCCc3ccccc3)c(=O)[nH]c2c1 (configuration not stated) as the molecule, how does the Activity [1] read?
Answer: inactive

Question: For COC(=O)c1ccc2[nH]c(=O)c(CCCc3ccccc3)nc2c1, which Activity [1] is on record?
Answer: inactive

Question: Which Activity [2] does the source give for O=C(NO)c1ccc2[nH]c(=O)c(CCCc3ccccc3)nc2c1 here?
Answer: inactive

Question: And the Activity [3]?
Answer: Active

Question: What about the Activity [4] of the same molecule?
Answer: >95%

Question: And the Activity [5]?
Answer: Active

Question: What about the Activity [6] of the same molecule?
Answer: Non-toxic

Question: And the Activity [7]?
Answer: Active

Question: What about the Activity [8] of the same molecule?
Answer: Dose-dependent effect

Question: What about the Activity [9] of the same molecule?
Answer: Active

Question: What about the Activity [1] of the same molecule?
Answer: Active

Question: What about the Activity [10] of the same molecule?
Answer: Dose-dependent effect

Question: What about the Activity [11] of the same molecule?
Answer: Active

Question: What about the Activity [12] of the same molecule?
Answer: Active

Question: And the Activity [13]?
Answer: Dose-dependent effect

Question: What about the Activity [14] of the same molecule?
Answer: Dose-dependent effect

Question: What about the Activity [15] of the same molecule?
Answer: Active

Question: What about the Activity [16] of the same molecule?
Answer: Active

Question: And the Activity [17]?
Answer: Dose-dependent effect

Question: For O=C(NO)c1ccc2nc(CCCc3ccccc3)c(=O)[nH]c2c1, which Activity [1] is on record?
Answer: inactive
